Laboratory results taken from PMC3709443 (Natural product communications, 2009).
Converted amounts (≈) assume the structure as drawn. Where two headings read alike, the source gives them in different places.

What was measured:
[1] = test system: P. falciparum D6 (chloroquine-sensitive clone); assay: Antimalarial parasite LDH assay, D6 strain; format: cell-based, Plasmodium falciparum; conditions: for P. falciparum D6 IC50: chloroquine-sensitive clone, 72 h, pLDH readout; for IC50: Plasmodium falciparum, D6, 72 h, read-out: P. falciparum D6 IC50
[2] = test system: P. falciparum W2 (chloroquine-resistant clone); assay: Antimalarial parasite LDH assay, W2 strain; format: cell-based, Plasmodium falciparum; conditions: for P. falciparum W2 IC50: chloroquine-resistant clone, 72 h, pLDH readout; for IC50: Plasmodium falciparum, W2, 72 h, read-out: P. falciparum W2 IC50
[3] = test system: VERO cells (monkey kidney fibroblasts); assay: Cytotoxicity to VERO cells; format: cell-based; conditions: for VERO cells IC50: Table 2, maximum dose tested 4760 ng/mL; for IC50: Primates, Vero
[4] = test system: Leishmania donovani promastigotes; assay: Antileishmanial assay; format: cell-based; conditions: for L. donovani IC50 / L. donovani IC90: promastigotes, 26°C, 72 hours; for IC50 / IC90: Leishmania donovani, 72 h; for IC50: read-out: L. donovani IC50; for IC90: read-out: L. donovani IC90
In short: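 L. donovani promastigote culture at 2×10^6 cells/mL exposed to diluted test compound in 96-well format. Incubation 26°C, 72 h. Growth read by Alamar blue. IC50 computed from the growth-inhibition curve. Pentamidine and amphotericin B served as reference agents.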

[5] = test system: Cryptococcus neoformans ATCC 90113; assay: Antimicrobial susceptibility assay, C. neoformans; format: cell-based; conditions: for C. neoformans IC50: first value of IC50/MIC, 50% inhibition of growth; for C. neoformans MIC: second value of IC50/MIC, no detectable growth
In short: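 Modified CLSI broth dilution. Test compound in DMSO, serially diluted in 20% DMSO/saline, duplicate wells. Inoculum in assay medium to target CFU/mL, with growth, solvent and media controls. Absorbance at 630 nm before and after incubation. IC50 from percent growth vs concentration. MIC is the lowest concentration without detectable growth. MFC comes from 5 μL of clear wells plated on agar, no growth. Amphotericin B control.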

[6] = test system: Escherichia coli ATCC 35218; assay: Antimicrobial susceptibility assay, E. coli; format: cell-based; conditions: for E. coli IC50: first value of IC50/MIC
In short: (§1)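 Modified CLSI broth dilution with test compound dissolved in DMSO and serially diluted in 20% DMSO/saline, in duplicate. Inoculum prepared to target CFU/mL. Plates read at 630 nm before and after incubation. IC50 from percent growth vs concentration. MIC is the lowest concentration with no detectable growth. MBC is the lowest concentration giving no growth when 5 μL from clear wells is subcultured on agar. Ciprofloxacin control.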

[7] = test system: methicillin-resistant Staphylococcus aureus ATCC 43300 (MRS); assay: Antimicrobial susceptibility assay, MRS; format: cell-based; conditions: for MRS IC50: first value of IC50/MIC
In short: as §1

[8] = test system: Aspergillus fumigatus ATCC 90906; assay: Antimicrobial susceptibility assay, A. fumigatus; format: cell-based; conditions: for A. fumigatus IC50: first value of IC50/MIC
In short: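 Modified CLSI broth dilution. Test compound dissolved in DMSO, serially diluted in 20% DMSO/saline and plated in duplicate. Inoculum prepared in assay medium to target CFU/mL. Fluorescence (544ex/590em) read before and after incubation. IC50 from percent growth vs concentration. MIC is the lowest concentration with no detectable growth. MFC is taken from 5 μL of each clear well subcultured on agar. Amphotericin B control.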

[9] = test system: Mycobacterium intracellulare ATCC 23068; assay: Antimicrobial susceptibility assay, M. intracellulare; format: cell-based; conditions: for M. intracellulare IC50: first value of IC50/MIC
In short: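 Modified Alamar Blue procedure within modified CLSI methods. Test compound in DMSO, serially diluted in 20% DMSO/saline, duplicate wells. Inoculum in assay medium to target CFU/mL. Fluorescence 544ex/590em read before and after incubation. IC50 from percent growth vs concentration. MIC is the lowest concentration with no detectable growth. MBC from 5 μL of clear wells subcultured on agar. Ciprofloxacin control.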

[10] = test system: SK-MEL: Human malignant melanoma; assay: Cytotoxicity assay; format: cell-based; conditions: for SK-MEL IC50: 48 hours, Neutral Red
In short: (§2)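 ATCC-sourced cells seeded at 25000 cells/well and incubated 24 h. Test compound was then added at various concentrations for a further 48 h. Viable cells were measured by a modified Neutral Red procedure. IC50 was determined from dose-response curves of percent growth inhibition. Doxorubicin was the positive control and DMSO the vehicle control.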

[11] = test system: KB: Human epidermoid carcinoma; assay: Cytotoxicity assay; format: cell-based; conditions: for KB IC50: 48 hours, Neutral Red
In short: as §2

[12] = test system: BT-549: Human ductal carcinoma; assay: Cytotoxicity assay; format: cell-based; conditions: for BT-549 IC50: 48 hours, Neutral Red
In short: as §2

[13] = test system: SK-OV-3: Human ovarycarcinoma; assay: Cytotoxicity assay; format: cell-based; conditions: for SK-OV-3 IC50: 48 hours, Neutral Red
In short: as §2

[14] = test system: LLC-PK11: Pig kidney epithelial; assay: Cytotoxicity assay; format: cell-based; conditions: 48 hours; Neutral Red
In short: as §2

| Compound | P. falciparum D6 IC50 [1] [µg/mL] | P. falciparum W2 IC50 [2] [µg/mL] | VERO cells IC50 [3] | L. donovani IC50 [4] [µg/mL] | L. donovani IC90 [4] [µg/mL] | C. neoformans IC50 [5] [µg/mL] | C. neoformans MIC [5] [µg/mL] | E. coli IC50 [6] | MRS IC50 [7] | A. fumigatus IC50 [8] | M. intracellulare IC50 [9] | SK-MEL IC50 [10] [µg/mL] | KB IC50 [11] [µg/mL] | BT-549 IC50 [12] [µg/mL] | SK-OV-3 IC50 [13] [µg/mL] | LLC-PK11 IC50 [14] [µg/mL] | also measured |
| --- | --- | --- | --- | --- | --- | --- | --- | --- | --- | --- | --- | --- | --- | --- | --- | --- | --- |
| 6-Hydroxy-5-normethylbudmunchiamine K [Compound 4] | 0.12 | 0.27 | NC (NC = Not cytotoxic (up to the maximum dose tested of 4760 ng/mL)) | 2.1 | 7 | 6.0 | 10.0 | -/- (- =Not Active) | 20.0 µg/mL | -/- (- =Not Active) | 20.0 µg/mL | 5.7 | 5.4 | 6.0 | 6.2 | 6.0 | antimicrobial activity against C. neoformans in words [5]: weakly active |
| 6-Hydroxybudmunchiamine K [Compound 2] | 0.16 | 0.22 | NC (NC = Not cytotoxic (up to the maximum dose tested of 4760 ng/mL)) | 3.4 | 7 | 10.0 | 20.0 | -/- (- =Not Active) | -/- (- =Not Active) | -/- (- =Not Active) | -/- (- =Not Active) | 5.8 | 6.0 | 6.0 | 6.5 | 5.3 | antimicrobial activity against C. neoformans in words [5]: weakly active |
| C[C@@H]1[C@H](O)[C@@H](C)/C=C/C=C/C=C/C=C/C=C/C=C/C=C/[C@H](O[C@@H]2O[C@H](C)[C@@H](O)[C@H](N)[C@@H]2O)C[C@@H]2O[C@](O)(C[C@@H](O)C[C@@H](O)[C@H](O)CC[C@@H](O)C[C@@H](O)CC(=O)O[C@H]1C)C[C@H](O)[C@H]2C(=O)O [Amphotericin B, amphotericin B, reference compound] | – | – | – | – | – | – | – | – | – | – | – | – | – | – | – | – | IC50 [4]: 0.32 µg/mL (≈ 0.346 µM); IC90 [4]: 0.8 µg/mL (≈ 0.866 µM); IC50 ([5]; Cryptococcus neoformans, ATCC90113, read-out: C. neoformans IC50): 0.8 µg/mL (≈ 0.866 µM); MIC ([5]; Cryptococcus neoformans, ATCC90113, read-out: C. neoformans MIC): 1.25 µg/mL (≈ 1.35 µM); IC50 ([8]; Aspergillus fumigatus, ATCC90906, read-out: A. fumigatus IC50): 0.6 µg/mL (≈ 0.649 µM); MIC ([8]; Aspergillus fumigatus, ATCC90906, read-out: A. fumigatus MIC): 1.25 µg/mL (≈ 1.35 µM) |
| C[C@@H]1CC[C@H]2[C@@H](C)C(=O)O[C@@H]3O[C@@]4(C)CC[C@@H]1[C@]32OO4 [Artemisinin, artemisinin, reference compound] | – | – | – | – | – | – | – | – | – | – | – | – | – | – | – | – | IC50 [1]: 0.01 µg/mL (≈ 0.0354 µM); IC50 [2]: 0.006 µg/mL (≈ 0.0213 µM); IC50 ([3]; read-out: VERO cells IC50): > 4.76 µg/mL |
| CCN(CC)CCCC(C)Nc1ccnc2cc(Cl)ccc12 (stereo not drawn) [Chloroquine, chloroquine, reference compound] | – | – | – | – | – | – | – | – | – | – | – | – | – | – | – | – | IC50 [1]: 0.015 µg/mL (≈ 0.0469 µM); IC50 [2]: 0.135 µg/mL (≈ 0.422 µM); IC50 ([3]; read-out: VERO cells IC50): > 4.76 µg/mL |
| O=C(O)c1cn(C2CC2)c2cc(N3CCNCC3)c(F)cc2c1=O [Ciprofloxacin, ciprofloxacin, reference compound] | – | – | – | – | – | – | – | – | – | – | – | – | – | – | – | – | IC50 ([6]; Escherichia coli, ATCC35218, read-out: E. coli IC50): 0.004 µg/mL (≈ 0.0121 µM); IC50 ([7]; Staphylococcus aureus, ATCC43300, read-out: MRS IC50): 0.09 µg/mL (≈ 0.272 µM); MIC ([7]; Staphylococcus aureus, ATCC43300, read-out: MRS MIC): 0.5 µg/mL (≈ 1.51 µM); IC50 ([9]; Mycobacterium intracellulare, ATCC23068, read-out: M. intracellulare IC50): 0.5 µg/mL (≈ 1.51 µM); MIC ([9]; Mycobacterium intracellulare, ATCC23068, read-out: M. intracellulare MIC): 1 µg/mL (≈ 3.02 µM) |
| CCCCCCCCCCCCCCCC1CC(=O)NCCCN(C)CCCCN(C)CCCN1 (stereo not drawn) [Compound 3, 5-Normethylbudmunchiamine K] | 0.14 | 0.21 | 3 µg/mL | 0.8 | 1.3 | 1.0 | 2.5 | 6.5 µg/mL | 6.5 µg/mL | -/- (- =Not Active) | 4.0 µg/mL | 2.0 | 2.3 | 2.0 | 4.8 | 2.5 | antileishmanial activity compared with pentamidine ([4]; in words): more potent than pentamidine; E. coli MIC ([6]; second value of IC50/MIC): 10.0 µg/mL; MRS MIC ([7]; second value of IC50/MIC): 10.0 µg/mL; M. intracellulare MIC ([9]; second value of IC50/MIC): 20.0 µg/mL |
| COc1cccc2c1C(=O)c1c(O)c3c(c(O)c1C2=O)C[C@@](O)(C(=O)CO)C[C@@H]3O[C@H]1C[C@H](N)[C@H](O)[C@H](C)O1 [Doxorubicin, reference compound] | – | – | – | – | – | – | – | – | – | – | – | – | – | – | – | – | IC50 ([3]; 48 h, read-out: VERO IC50): > 5 µg/mL; IC50 ([10]; Homo sapiens, 48 h, read-out: SK-MEL IC50): 0.85 µg/mL (≈ 1.56 µM); IC50 ([11]; Homo sapiens, 48 h, read-out: KB IC50): 0.9 µg/mL (≈ 1.66 µM); IC50 ([12]; Homo sapiens, BT-549, 48 h, read-out: BT-549 IC50): 0.9 µg/mL (≈ 1.66 µM); IC50 ([13]; Homo sapiens, SK-OV-3, 48 h, read-out: SK-OV-3 IC50): 0.9 µg/mL (≈ 1.66 µM) |
| N=C(N)c1ccc(OCCCCCOc2ccc(C(=N)N)cc2)cc1 [Pentamidine, reference compound] | – | – | – | – | – | – | – | – | – | – | – | – | – | – | – | – | IC50 [4]: 2.1 µg/mL (≈ 6.17 µM); IC90 [4]: 4 µg/mL (≈ 11.7 µM) |
